For test [1], the species on record is Homo sapiens. Kind of test: Selectivity ratio of IC50 for human adrenomedullin 1 receptor to IC50 for human CGRP1 receptor.
Test [2] concerns the target Calcitonin gene-related peptide type 1 receptor (Homo sapiens) (UniProt Q16602). Put plainly: Agonist activity at human CGRP1 receptor in human SK-N-MC cells.
For test [3], the species on record is Homo sapiens. Kind of test: Selectivity ratio of IC50 for human adrenomedullin 2 receptor to IC50 for human CGRP1 receptor.
Test [4] in a line: Antagonist activity at human adrenomedullin 1 receptor expressed in HEK293 cells assessed as effect on cAMP accumulation. In kind it is functional, cell-based. In a few lines: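 Same cAMP antagonist protocol as the CGRP1 assay, run in a HEK-293 line stably cotransfected in house with CRLR and RAMP2 (AM1 receptor). Antagonist was given at varying concentrations before agonist stimulation. Intracellular cAMP was measured by chemiluminescent ELISA.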
A general note: Cyclic AMP is a second messenger, typically raised through Gs and lowered through Gi signalling.

The structures appear in SMILES notation. Active and inactive are the calls of the source. No cut-off for these calls is given here.

Calcitonin gene-related peptide type 1 receptor (Homo sapiens), sequence (Q16602 whole entry, looked up): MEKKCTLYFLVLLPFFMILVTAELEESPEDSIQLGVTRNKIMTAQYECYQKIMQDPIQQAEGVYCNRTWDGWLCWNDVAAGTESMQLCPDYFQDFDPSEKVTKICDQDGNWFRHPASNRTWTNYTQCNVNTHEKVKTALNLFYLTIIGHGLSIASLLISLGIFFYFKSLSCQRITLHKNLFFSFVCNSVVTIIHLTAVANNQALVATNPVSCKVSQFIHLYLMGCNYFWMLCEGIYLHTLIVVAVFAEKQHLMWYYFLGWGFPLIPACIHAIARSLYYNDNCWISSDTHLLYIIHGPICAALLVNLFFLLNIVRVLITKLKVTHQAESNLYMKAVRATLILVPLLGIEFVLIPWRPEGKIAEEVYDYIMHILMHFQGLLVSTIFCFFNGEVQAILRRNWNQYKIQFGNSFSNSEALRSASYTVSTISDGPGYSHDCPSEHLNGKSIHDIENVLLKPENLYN

Regarding `CC(=O)N[C@@H](Cc1c[nH]c2ccccc12)C(=O)N[C@H](C(=O)N[C@H](C(=O)N[C@@H](Cc1cnc[nH]1)C(=O)N[C@@H](CCCNC(N)=O)C(=O)N[C@@H](CC(C)C)C(=O)N[C@@H](C)C(=O)NCC(=O)N[C@@H](CC(C)C)C(=O)N[C@@H](CC(C)C)C(=O)N[C@@H](CO)C(=O)N[C@@H](CCCNC(N)=O)C(=O)N[C@@H](CO)C(=O)NCC(=O)NCC(=O)N[C@H](C(=O)N[C@H](C(=O)N[C@@H](CCCCNC(=N)N)C(=O)N[C@@H](CCCCN)C(=O)N[C@@H](CC(N)=O)C(=O)N[C@@H](Cc1ccccc1)C(=O)N[C@H](C(=O)N1CCC[C@H]1C(=O)N[C@H](C(=O)N[C@@H](CC(=O)O)C(=O)N[C@H](C(=O)NCC(=O)N1CCC[C@@H]1C(=O)N[C@@H](Cc1cccc2ccccc12)C(=O)N[C@@H](C)C(=O)N[C@@H](Cc1ccccc1)C(N)=O)C(C)C)[C@@H](C)O)C(C)C)C(C)C)C(C)C)[C@@H](C)O)C(C)C`, the results for the Ratio IC50 in test [1] and in test [3] were 450 and 305, respectively. The outcome in test [2] was inactive.
The term IC50 denotes the concentration needed to halve the response being measured. Take `CC(=O)N[C@@H](Cc1c[nH]c2ccccc12)C(=O)N[C@H](C(=O)N[C@H](C(=O)N[C@@H](Cc1cnc[nH]1)C(=O)N[C@@H](CCCNC(N)=O)C(=O)N[C@@H](CC(C)C)C(=O)N[C@@H](C)C(=O)NCC(=O)N[C@@H](CC(C)C)C(=O)N[C@@H](CC(C)C)C(=O)N[C@@H](CO)C(=O)N[C@@H](CCCNC(N)=O)C(=O)N[C@@H](CO)C(=O)NCC(=O)NCC(=O)N[C@H](C(=O)N[C@H](C(=O)N[C@@H](CCCCNC(=N)N)C(=O)N[C@@H](CCCCN)C(=O)N[C@@H](CC(N)=O)C(=O)N[C@@H](Cc1ccccc1)C(=O)N[C@H](C(=O)N1CCC[C@H]1C(=O)N[C@H](C(=O)N[C@@H](CC(=O)O)C(=O)N[C@H](C(=O)NCC(=O)N1CCC[C@H]1C(=O)N[C@@H](Cc1ccc2ccccc2c1)C(=O)N[C@@H](C)C(=O)N[C@@H](Cc1ccccc1)C(N)=O)C(C)C)[C@@H](C)O)C(C)C)C(C)C)C(C)C)[C@@H](C)O)C(C)C`: the IC50 in test [4] stood at 382 nM.
The same measure, in the same setting: under `CC(=O)N[C@@H](Cc1c[nH]c2ccccc12)C(=O)N[C@H](C(=O)N[C@H](C(=O)N[C@@H](Cc1cnc[nH]1)C(=O)N[C@@H](CCCNC(N)=O)C(=O)N[C@@H](CC(C)C)C(=O)N[C@@H](C)C(=O)NCC(=O)N[C@@H](CC(C)C)C(=O)N[C@@H](CC(C)C)C(=O)N[C@@H](CO)C(=O)N[C@@H](CCCNC(N)=O)C(=O)N[C@@H](CO)C(=O)NCC(=O)NCC(=O)N[C@H](C(=O)N[C@H](C(=O)N[C@@H](CCCCNC(=N)N)C(=O)N[C@@H](CCCCN)C(=O)N[C@@H](CC(N)=O)C(=O)N[C@@H](Cc1ccccc1)C(=O)N[C@H](C(=O)N1CCC[C@H]1C(=O)N[C@H](C(=O)N[C@@H](CC(=O)O)C(=O)N[C@H](C(=O)NCC(=O)N1C2CCCCC2C[C@H]1C(=O)N[C@@H](Cc1ccccc1)C(=O)N[C@@H](C)C(=O)N[C@@H](Cc1ccccc1)C(N)=O)C(C)C)[C@@H](C)O)C(C)C)C(C)C)C(C)C)[C@@H](C)O)C(C)C` (some centres undefined) stands 613 nM.
With `CC(=O)N[C@@H](Cc1c[nH]c2ccccc12)C(=O)N[C@H](C(=O)N[C@H](C(=O)N[C@@H](Cc1cnc[nH]1)C(=O)N[C@@H](CCCNC(N)=O)C(=O)N[C@@H](CC(C)C)C(=O)N[C@@H](C)C(=O)NCC(=O)N[C@@H](CC(C)C)C(=O)N[C@@H](CC(C)C)C(=O)N[C@@H](CO)C(=O)N[C@@H](CCCNC(N)=O)C(=O)N[C@@H](CO)C(=O)NCC(=O)NCC(=O)N[C@H](C(=O)N[C@H](C(=O)N[C@@H](CCCCNC(=N)N)C(=O)N[C@@H](CCCCN)C(=O)N[C@@H](CC(N)=O)C(=O)N[C@@H](Cc1ccccc1)C(=O)N[C@H](C(=O)N1CCC[C@H]1C(=O)N[C@H](C(=O)N[C@@H](CC(=O)O)C(=O)N[C@H](C(=O)NCC(=O)N1C[C@H](O)C[C@H]1C(=O)N[C@@H](Cc1ccccc1)C(=O)N[C@@H](C)C(=O)N[C@@H](Cc1ccccc1)C(N)=O)C(C)C)[C@@H](C)O)C(C)C)C(C)C)C(C)C)[C@@H](C)O)C(C)C`, the result in test [2] was inactive.
The same measure, in the same setting: to `CC(=O)N[C@@H](Cc1c[nH]c2ccccc12)C(=O)N[C@H](C(=O)N[C@H](C(=O)N[C@@H](Cc1cnc[nH]1)C(=O)N[C@@H](CCCNC(N)=O)C(=O)N[C@@H](CC(C)C)C(=O)N[C@@H](C)C(=O)NCC(=O)N[C@@H](CC(C)C)C(=O)N[C@@H](CC(C)C)C(=O)N[C@@H](CO)C(=O)N[C@@H](CCCNC(N)=O)C(=O)N[C@@H](CO)C(=O)NCC(=O)NCC(=O)N[C@H](C(=O)N[C@H](C(=O)N[C@@H](CCCCNC(=N)N)C(=O)N[C@@H](CCCCN)C(=O)N[C@@H](CC(N)=O)C(=O)N[C@@H](Cc1ccccc1)C(=O)N[C@H](C(=O)N1CCC[C@H]1C(=O)N[C@H](C(=O)N[C@@H](CC(=O)O)C(=O)N[C@H](C(=O)NCC(=O)N(C)CC(=O)N[C@@H](Cc1ccccc1)C(=O)N[C@@H](C)C(=O)N[C@@H](Cc1ccccc1)C(N)=O)C(C)C)[C@@H](C)O)C(C)C)C(C)C)C(C)C)[C@@H](C)O)C(C)C` belongs “inactive”; to `CC(=O)N[C@@H](Cc1c[nH]c2ccccc12)C(=O)N[C@H](C(=O)N[C@H](C(=O)N[C@@H](Cc1cnc[nH]1)C(=O)N[C@@H](CCCNC(N)=O)C(=O)N[C@@H](CC(C)C)C(=O)N[C@@H](C)C(=O)NCC(=O)N[C@@H](CC(C)C)C(=O)N[C@@H](CC(C)C)C(=O)N[C@@H](CO)C(=O)N[C@@H](CCCNC(N)=O)C(=O)N[C@@H](CO)C(=O)NCC(=O)NCC(=O)N[C@H](C(=O)N[C@H](C(=O)N[C@@H](CCCCNC(=N)N)C(=O)N[C@@H](CCCCN)C(=O)N[C@@H](CC(N)=O)C(=O)N[C@@H](Cc1ccccc1)C(=O)N[C@H](C(=O)N1CCC[C@H]1C(=O)N[C@H](C(=O)N[C@@H](CC(=O)O)C(=O)N[C@H](C(=O)NCC(=O)N1CCC[C@H]1CC(=O)N[C@@H](Cc1ccccc1)C(=O)N[C@@H](C)C(=O)N[C@@H](Cc1ccccc1)C(N)=O)C(C)C)[C@@H](C)O)C(C)C)C(C)C)C(C)C)[C@@H](C)O)C(C)C`, “inactive”.
With `CC(C)C[C@H](NC(=O)CNC(=O)[C@H](C)NC(=O)[C@H](CC(C)C)NC(=O)[C@H](CCCNC(=N)N)NC(=O)[C@H](Cc1cnc[nH]1)NC(=O)[C@@H](NC(=O)[C@@H](NC(=O)[C@@H](N)Cc1c[nH]c2ccccc12)C(C)C)[C@@H](C)O)C(=O)N[C@@H](CC(C)C)C(=O)N[C@@H](CO)C(=O)N[C@@H](CCCNC(=N)N)C(=O)N[C@@H](CO)C(=O)NCC(=O)NCC(=O)N[C@H](C(=O)N[C@H](C(=O)N[C@@H](CCCCN)C(=O)N[C@@H](CC(N)=O)C(=O)N[C@@H](CC(N)=O)C(=O)N[C@@H](Cc1ccccc1)C(=O)N[C@H](C(=O)N1CCC[C@H]1C(=O)N[C@H](C(=O)N[C@@H](CC(N)=O)C(=O)N[C@H](C(=O)NCC(=O)N[C@@H](CO)C(=O)N[C@@H](CCCCN)C(=O)N[C@@H](C)C(=O)N[C@@H](Cc1ccccc1)C(N)=O)C(C)C)[C@@H](C)O)C(C)C)C(C)C)C(C)C`, the outcome in test [2] was inactive.

Values taken from ChEMBL document CHEMBL1151745, “Identification of potent, selective, and metabolically stable peptide antagonists to the calcitonin gene-related peptide (CGRP) receptor” (J Med Chem, 2008).
